# Data from ChEMBL document CHEMBL4014289, “Synthesis and evaluation of a ligand targeting the μ and δ opioid receptors for drug delivery to lung cancer” (Bioorg Med Chem Lett, 2017).
# Active and inactive are the calls of the source. The calls are words filed in the database; no cut-off is given here.
# How the values were obtained:
# [1] = target: Delta-type opioid receptor (Homo sapiens) (UniProt P41143); test: Binding affinity to delta opioid receptor (unknown origin) expressed in HEK cells at 10 nM by confocal microscopic method; type: cell-based
# Delta-type opioid receptor (Homo sapiens), sequence (P41143 whole entry): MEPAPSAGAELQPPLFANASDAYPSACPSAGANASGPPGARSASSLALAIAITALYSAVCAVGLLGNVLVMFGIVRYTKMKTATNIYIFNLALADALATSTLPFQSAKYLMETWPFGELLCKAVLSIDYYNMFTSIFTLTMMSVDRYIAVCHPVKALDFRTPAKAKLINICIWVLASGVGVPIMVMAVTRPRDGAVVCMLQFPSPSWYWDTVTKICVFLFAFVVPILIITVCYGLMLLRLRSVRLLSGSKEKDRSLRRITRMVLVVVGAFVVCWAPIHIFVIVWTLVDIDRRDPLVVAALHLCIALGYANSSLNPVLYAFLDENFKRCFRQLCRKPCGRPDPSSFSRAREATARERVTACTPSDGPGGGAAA
# Method in brief: (§1)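 HEK cells transfected to overexpress the δ-opioid receptor were incubated with a rhodamine-labelled naltrexone-derived conjugate for 1 h. They were given the conjugate alone or with a 100-fold higher concentration of naltrindole as competitor. Uptake and internalisation were imaged by confocal microscopy.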
# [2] = target: Delta-type opioid receptor (Homo sapiens) (UniProt P41143); test: Binding affinity to delta opioid receptor (unknown origin) expressed in HEK cells at 10 nM in presence of DOR antagonist […] after 1 hr by confocal microscopic method; type: cell-based; method in brief: as §1
# Intestine [3] = test: Drug uptake in Nu/Nu mouse intestine xenografted with HEK cells expressing mu opioid receptor (unknown origin); type: ADME, tissue-based
# Method in brief: (§2)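 Mice carrying HEK xenografts transfected with μ (HEK-mu) or δ (HEK-delta) opioid receptor. […] Mice were sacrificed at 4 h, and organs and tissues were collected and weighed. Radioactivity was counted against a standard tube and expressed as %ID/gram.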
# Kidney [4] = test: Drug uptake in Nu/Nu mouse kidney xenografted with HEK cells expressing mu opioid receptor (unknown origin); type: ADME, tissue-based; method in brief: as §2
# [5] = Drug uptake in Nu/Nu mouse skin xenografted with HEK cells expressing mu opioid receptor (unknown origin); type: ADME, Zone of skin; method in brief: as §2
# [6] = Drug uptake in Nu/Nu mouse tumor xenografted with HEK cells expressing mu opioid receptor (unknown origin); type: ADME, Neoplasm; method in brief: as §2
# [7] = target: Mu-type opioid receptor (Homo sapiens) (UniProt P35372); test: Binding affinity to mu opioid receptor (unknown origin) expressed in HEK cells at 25 nM by confocal microscopic method; type: cell-based
# Mu-type opioid receptor (Homo sapiens), sequence (P35372 whole entry): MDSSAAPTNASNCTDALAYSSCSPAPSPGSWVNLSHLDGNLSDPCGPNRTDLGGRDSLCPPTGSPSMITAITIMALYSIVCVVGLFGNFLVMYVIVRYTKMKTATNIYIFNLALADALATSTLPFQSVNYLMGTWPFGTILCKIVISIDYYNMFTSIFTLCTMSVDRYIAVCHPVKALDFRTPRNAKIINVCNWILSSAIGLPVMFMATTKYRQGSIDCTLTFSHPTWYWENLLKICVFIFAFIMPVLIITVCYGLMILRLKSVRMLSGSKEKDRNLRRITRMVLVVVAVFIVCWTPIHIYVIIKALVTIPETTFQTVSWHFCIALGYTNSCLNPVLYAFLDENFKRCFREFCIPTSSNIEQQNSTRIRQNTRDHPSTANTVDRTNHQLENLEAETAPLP
# Method in brief: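 HEK cells transfected to overexpress the μ-opioid receptor were treated with 25 nM rhodamine-labelled naltrexone-derived conjugate for 1 h. […] Cell-associated fluorescence and internalisation were imaged by confocal microscopy.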
# [8] = Antitumor activity against human SQC cells xenografted in nude mouse model assessed as tumor growth inhibition at 0.1 mg/kg administered daily relative to control; type: functional; settings: read-out: TGI
# [9] = Displacement of [3H]DADLE from delta opioid receptor in guinea pig brain membrane; type: cell membranes, Cavia porcellus
# Kidney [10] = test: Drug uptake in Nu/Nu mouse kidney xenografted with HEK cells expressing delta opioid receptor (unknown origin); type: ADME, tissue-based; method in brief: as §2
# Heart = test: Drug uptake in Nu/Nu mouse heart xenografted with HEK cells expressing delta opioid receptor (unknown origin); type: ADME, tissue-based; method in brief: as §2
# [11] = Drug uptake in Nu/Nu mouse skin xenografted with HEK cells expressing delta opioid receptor (unknown origin); type: ADME, Zone of skin; method in brief: as §2
# Intestine [12] = test: Drug uptake in Nu/Nu mouse intestine xenografted with HEK cells expressing delta opioid receptor (unknown origin); type: ADME, tissue-based; method in brief: as §2
# Liver = test: Drug uptake in Nu/Nu mouse liver xenografted with HEK cells expressing delta opioid receptor (unknown origin); type: ADME, tissue-based; method in brief: as §2
# Spleen = test: Drug uptake in Nu/Nu mouse spleen xenografted with HEK cells expressing delta opioid receptor (unknown origin); type: ADME, tissue-based; method in brief: as §2
# [13] = Drug uptake in Nu/Nu mouse tumor xenografted with HEK cells expressing delta opioid receptor (unknown origin); type: ADME, Neoplasm; method in brief: as §2
smiles,measurement,setting,value
CCN(CC)c1ccc2c(-c3ccc(NC(=S)NCCCCCn4cc(-c5ccc(C(=O)N[C@@H]6CC[C@@]7(O)[C@H]8Cc9ccc(O)c%10c9[C@@]7(CCN8CC7CC7)[C@H]6O%10)cn5)nn4)cc3C(=O)O)c3ccc(=[N+](CC)CC)cc-3oc2c1,Activity,[1],Active
same,Activity,[2],Active
NC(CNC(=O)CCOCCOCCOCCOCCNC(=O)CCC(=O)NCC(=O)NCC(=O)N[C@@H]1CC[C@@]2(O)[C@H]3Cc4ccc(O)c5c4[C@@]2(CCN3CC2CC2)[C@H]1O5)C(=O)NC(CC(=O)O)C(=O)NC(CS)C(=O)O (stereo partly specified),Drug uptake,Intestine [3],Active
same,Drug uptake,Kidney [4],Active
same,Drug uptake,[5],Active
same,Drug uptake,[6],Active
CCN(CC)c1ccc2c(-c3ccc(NC(=S)NCC(=O)NCC(=O)N[C@@H]4CC[C@@]5(O)[C@H]6Cc7ccc(O)c8c7[C@@]5(CCN6CC5CC5)[C@H]4O8)cc3C(=O)O)c3ccc(=[N+](CC)CC)cc-3oc2c1,Activity,[7],Active
O=C1CC[C@@]2(O)[C@H]3Cc4ccc(O)c5c4[C@@]2(CCN3CC2CC2)[C@H]1O5 [NALTREXONE],inhibition in vivo at 0.1 mg/kg,[8],84%
same,Ki,[9],10.5 nM
NC(CNC(=O)CCOCCOCCOCCOCCNC(=O)CCC(=O)NCCCCCn1cc(-c2ccc(C(=O)N[C@@H]3CC[C@@]4(O)[C@H]5Cc6ccc(O)c7c6[C@@]4(CCN5CC4CC4)[C@H]3O7)cn2)nn1)C(=O)NCC(N)C(=O)NC(CC(=O)O)C(=O)NC(CS)C(=O)O (stereo partly specified),Drug uptake,Kidney [10],Active
same,Drug uptake,Heart,Active
same,Drug uptake,[11],Active
same,Drug uptake,Intestine [12],Active
same,Drug uptake,Liver,Active
same,Drug uptake,Spleen,Active
same,Drug uptake,[13],Active
